High-throughput results from PubChem BioAssay.
Sampled rows, rich in hits. Any-hit rate of the full collection: about 3.7%.
Kir21 block = Kir2.1 (mouse) channel inhibition. P35561. HEK293-Kir2.1, FluxOR thallium flux fluorescence; active compounds read low. B-score at 10 µM. 310,000 tested, 0.85% active. AID 1672;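 active = fluorescence ratio B-score at or below minus 3 SD of library scores, with starting-brightness B-score within 2 SD, cut at about -4.2 in these data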;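 note: channel flux triggered by added potassium and thallium sulfate stimulus; B-score of peak minus minimum fluorescence over baseline after thallium stimulus; more negative B-score means stronger Kir2.1 block with less thallium influx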
KCNQ1 inh = inhibitors of human KCNQ1 potassium channel; P51787; CHO-K1 KCNQ1, FluxOR thallium flux fluorescence; active compounds read high; B-score at 10 µM; 310,000 tested, 1.3% active; AID 2642;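 active = compounds whose thallium flux B-score, printed positive for inhibition, exceeds three library SD while starting fluorescence stays within three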;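 note: channel opened by potassium depolarization with thallium stimulus after 20 min compound exposure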
KCNK9 block = human KCNK9 channel inhibition | AID 488922 | Q9NPC2 | 310,000 tested, 1.2% active | HEK293 KCNK9, FluxOR thallium flux fluorescence; active compounds read low | B-score at 10 µM;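 active = ratio B-score over 3 SD below the library mean, with starting fluorescence within 5 SD of its mean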;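 note: negative B-score means less thallium flux so channel inhibition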
KCNK3 inh = human KCNK3 channel inhibition, primary screen | O14649 | CHO-KCNK3 thallium flux, FluxOR fluorescence; active compounds read low | B-score at 10 µM | 340,000 tested, 0.84% active | AID 602410;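 active = B-score under library mean minus 4 SD, starting fluorescence ratio at most library mean plus 5 SD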;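 note: more negative B-score means stronger inhibition of thallium flux through KCNK3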
KCNQ1 pot = potentiates or activates the human KCNQ1 potassium channel; CHO-K1 KCNQ1, thallium flux FluxOR fluorescence; active compounds read high; B-score at 10 µM; 310,000 tested, 0.35% active; AID 2648;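 active = fluorescence ratio B-score, a plate-corrected score, at least three library SD, with initial intensity B-score within 5 SD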
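Schedule – 37 °C overnight plating, 90-min dark dye load, 20-min compound pretreatment · System – stable KCNQ1 CHO-K1 line · Probe or stimulus – thallium- and potassium-containing depolarizing buffer · Measured by – kinetic FluxOR fluorescence, 10 s baseline plus 110 s post-stimulus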
hERG rescue = compounds protecting human hERG from proarrhythmic drug block; activation (rescue from dofetilide block), less the hit threshold, % at 10 µM; 310,000 tested, 0.51% active; Q12809; CHO-hERG, FluxOR thallium flux, dofetilide IC70 present;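 active = activation above the mean of controls blocked by dofetilide plus 5 SD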;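 note: thallium influx through hERG after potassium depolarization seen as dye fluorescence rise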
Target sequence (Q12809 whole entry, looked up): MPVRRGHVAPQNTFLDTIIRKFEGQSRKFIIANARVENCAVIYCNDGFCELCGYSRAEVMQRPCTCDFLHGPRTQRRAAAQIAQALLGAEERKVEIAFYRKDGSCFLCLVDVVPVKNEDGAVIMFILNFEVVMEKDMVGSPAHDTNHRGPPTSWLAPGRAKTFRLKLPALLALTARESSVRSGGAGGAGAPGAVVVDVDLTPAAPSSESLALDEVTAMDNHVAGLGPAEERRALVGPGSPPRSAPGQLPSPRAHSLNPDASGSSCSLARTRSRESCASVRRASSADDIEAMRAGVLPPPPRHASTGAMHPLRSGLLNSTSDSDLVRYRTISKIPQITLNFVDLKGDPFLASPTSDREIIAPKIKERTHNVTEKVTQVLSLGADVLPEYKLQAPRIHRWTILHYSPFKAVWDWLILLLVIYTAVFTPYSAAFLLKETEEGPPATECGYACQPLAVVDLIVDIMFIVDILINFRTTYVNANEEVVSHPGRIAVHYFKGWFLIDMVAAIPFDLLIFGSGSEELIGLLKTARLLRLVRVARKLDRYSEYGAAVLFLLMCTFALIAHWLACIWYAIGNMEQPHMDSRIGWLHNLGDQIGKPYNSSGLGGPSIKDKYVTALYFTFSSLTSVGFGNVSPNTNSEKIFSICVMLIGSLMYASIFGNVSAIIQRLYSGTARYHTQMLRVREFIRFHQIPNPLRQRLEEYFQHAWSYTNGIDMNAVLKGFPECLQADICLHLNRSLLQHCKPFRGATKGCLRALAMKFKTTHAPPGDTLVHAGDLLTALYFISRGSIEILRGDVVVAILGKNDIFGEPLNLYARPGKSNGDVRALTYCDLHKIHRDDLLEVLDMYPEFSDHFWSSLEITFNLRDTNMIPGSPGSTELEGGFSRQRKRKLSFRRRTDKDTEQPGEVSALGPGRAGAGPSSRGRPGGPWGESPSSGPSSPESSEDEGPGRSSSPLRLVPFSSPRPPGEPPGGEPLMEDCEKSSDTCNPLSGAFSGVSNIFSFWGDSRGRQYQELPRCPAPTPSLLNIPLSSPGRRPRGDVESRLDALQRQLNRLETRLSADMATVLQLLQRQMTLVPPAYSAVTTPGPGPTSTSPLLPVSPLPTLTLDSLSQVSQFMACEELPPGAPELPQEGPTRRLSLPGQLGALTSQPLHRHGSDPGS
Each line names hits and unclear results; the compound was inactive in the other large screens.

O=C(OCC(=O)N1CCc2ccccc21)[C@@H]1CCCN1S(=O)(=O)c1ccccc1F	none (no result: Kir21 block, KCNQ1 inh, KCNK9 block, KCNQ1 pot, hERG rescue)
O=C(NCC(c1ccc(F)cc1)N1CCOCC1)c1ccco1 (configuration not stated)	none
C/C(=N\NC(=S)NCc1ccccc1)c1ccco1	hERG rescue 4.9
CN(C)S(=O)(=O)N1CCCC(C(=O)c2ccc(C(F)(F)F)cc2)C1 (configuration not stated)	none
CSc1ncc(C(=O)Nc2ccccc2Cl)c(C)n1	KCNQ1 pot 13
Cc1cc(C)c2[nH]c(=O)c(CN(Cc3ccc4c(c3)OCO4)Cc3nnnn3C3CCCC3)cc2c1	KCNK9 block -13
O=C(CCC(=O)c1ccc(Cl)cc1)OCC(=O)c1ccccc1	hERG rescue 8.9
CN(Cc1ccccc1)c1ccc2nnc(-c3ccccc3)n2n1	Kir21 block -5.2
CC(NC(=O)COC(=O)[C@@H]1CCCN1S(=O)(=O)c1ccccc1F)C12CC3CC(CC(C3)C1)C2 (some centres not stated)	KCNK9 block -6.84
O=C1/C(=C/C=C/c2ccccc2)Oc2c1ccc(O)c2CN1CCN(CCO)CC1	none
CCOc1ccc(OCCNC(=O)c2cc(C3CC3)nc3c2cnn3C(C)C)cc1	KCNK3 inh -8.9 (no result: Kir21 block, KCNQ1 inh, KCNK9 block, KCNQ1 pot, hERG rescue)
Cc1ccc(SCC(=O)OCC(=O)N(CC(C)C)C2CCS(=O)(=O)C2)cc1C (configuration not stated)	none
CCOC(=O)N1CCN(S(=O)(=O)c2ccc(OC)c(C(=O)N3CCCCC3)c2)CC1	none
Cc1ccc(/C=C2/SC(=S)N(CCCC(=O)Nc3cc([N+](=O)[O-])ccc3O)C2=O)cc1	KCNQ1 inh 7
COc1ccc2nc(/N=C/c3c(C)[nH]n(-c4ccc(C)cc4C)c3=O)sc2c1	KCNQ1 pot 28, hERG rescue 56
O=C(CCc1nc2ccccc2c(=O)[nH]1)Nc1cccc(S(=O)(=O)N2CCOCC2)c1	none
CCOc1ccc(C2CC(=O)NC(SCC(=O)OC)=C2C#N)cc1 (configuration not stated)	none
Cc1ccc(N=Cc2cc(Cl)cc(Cl)c2O)nc1	KCNQ1 pot 17, hERG rescue 5.3
CCOC(=O)CN1C(=O)Nc2ccc(Br)cc2C1c1ccccc1 (configuration not stated)	none
Clc1ccc(OCc2nc(-c3ccc(Br)o3)no2)cc1	none
COc1ccc(C=C2c3ccccc3C(=O)c3ccccc32)c(OC)c1	KCNK9 block -8.7
Cc1cc(NC(=O)c2cc(-c3ccncc3)nc3ccccc23)ccc1Br	KCNK3 inh -13 (no result: Kir21 block, KCNQ1 inh, KCNK9 block, KCNQ1 pot, hERG rescue)
CC(OC(=O)CCCN=C1NS(=O)(=O)c2ccccc21)C(=O)Nc1ccc(F)c(F)c1F (configuration not stated)	none
C=CCn1c(SCC(O)Cn2c3ccccc3c3ccccc32)nnc1-c1ccco1 (configuration not stated)	KCNK9 block -7.2
O=C(Nc1nnc(-c2ccco2)o1)c1ccc2ccccc2c1	hERG rescue 6.8
CC1(c2ccccc2)NC(=O)N(CC(=O)NNC(=O)c2cccc(Cl)c2)C1=O (configuration not stated)	none (no result: Kir21 block, KCNQ1 inh, KCNK9 block, KCNQ1 pot, hERG rescue)
C=CCn1c(CNC(=O)c2ccccc2F)nnc1SCC(=O)N1CCOCC1	none
COc1cccc(C(=O)NNC(=O)C(=O)Nc2ccc(C)cc2)c1	KCNQ1 pot 37, hERG rescue 27
CCOc1cc(/C=C2\N=C(SCC)SC2=O)cc([N+](=O)[O-])c1OC(C)=O	KCNQ1 inh 8
Clc1ccc(-c2cn3c(n2)-c2ccccc2C3)cc1Cl	none
Cn1nc(-c2ccccc2)c(C(O)c2ccccc2C(F)(F)F)c1Cl (configuration not stated)	none
Cc1noc(/C=C/N(C)C)c1S(=O)(=O)N(C)Cc1ccc(F)cc1	none
Cc1c(NC(=O)c2ccc3c(c2)OCO3)cccc1-c1nc2ccccc2o1	hERG rescue 6.0
O=S(=O)(c1ccc(Cl)cc1)c1snnc1-c1ccccc1	Kir21 block -9.97
O=C(C1CCCN1S(=O)(=O)c1cccc2nsnc12)N1CCCCCC1 (configuration not stated)	none
CC1CCN(C(=S)c2cn(Cc3cccc(F)c3)c3ccccc23)CC1	none
COc1cccc(NC(=O)CN(C)C(=O)c2ccc(S(=O)(=O)Nc3ccccc3F)cc2)c1	none (no result: Kir21 block, KCNQ1 inh, KCNK9 block, KCNQ1 pot, hERG rescue)
CCOc1ccc(N(CC(=O)N2CCN(c3ccccc3OC)CC2)S(=O)(=O)c2ccc(C)cc2)cc1	KCNQ1 inh 9
O=C(CSc1cn[nH]n1)Nc1cccc(C(F)(F)F)c1	KCNK9 block -7.53
O=C(C1=C(O)C(=O)N(c2ncccn2)C1c1cccc(Cl)c1)c1ccco1 (configuration not stated)	none
CC(OCC(O)CN(C)CCOc1ccccc1)c1ccc(Cl)cc1 (configuration not stated)	Kir21 block -5
CCCc1cc(-c2nc(N)ncc2-c2ccc3c(c2)OCCCO3)c(O)cc1OC	KCNQ1 inh 7
Cc1ccc(S(=O)(=O)N2CCCCC2)cc1NC(=O)COc1ccccc1F	none
CC(=O)c1cccc(NC(=O)CN2CCN(S(=O)(=O)/C=C/c3ccccc3)CC2)c1	none (no result: Kir21 block, KCNQ1 inh, KCNK9 block, KCNQ1 pot, hERG rescue)
C=CCOc1c(Br)cc(/C=N/O)cc1OCC	Kir21 block -6.02
CCOC(=O)[C@H]1[C@H]2COc3ccc(OC)cc3[C@H]2N2C(=O)CNC(=O)[C@@]12C	none (no result: Kir21 block, KCNQ1 inh, KCNK9 block, KCNQ1 pot, hERG rescue)
CN(C)S(=O)(=O)c1cc(NC(=O)CN2CCOCC2)ccc1Cl	none
Cc1c(NC(=O)COc2ccc(C(C)C)cc2)c(=O)n(-c2ccccc2)n1C	none
CS/C(=N\S(=O)(=O)c1ccc(Cl)cc1)c1ccccc1	Kir21 block -5.27
Cc1ccc(C(=O)N2CC(=O)NC(=O)C2)cc1	hERG rescue 5.3
COc1ccc(C(O)(C2CCCCC2)C(CN2CCOCC2)c2ccccc2)cc1 (configuration not stated)	none
O=S(=O)(c1ccc2c(c1)OCCO2)N1CCN(c2ncnc3sccc23)CC1	KCNQ1 inh 6
O=C(O)c1cccc(-c2nc3ccccc3[nH]2)c1	none
CC(Sc1nnc(Cn2c(=O)sc3ccccc32)n1C)c1ccccc1 (configuration not stated)	Kir21 block -4.2
C=CCOc1ccccc1CN1CCC(Oc2ccc(C(=O)N3CCCCC3)cc2)CC1	none
Cc1nnc(SCc2ccccc2F)n1NCc1cccs1	Kir21 block -4.2
O=C(Cn1c(CO)nc2ccccc21)NCCc1ccc(F)cc1	none
CCCCNC(=O)c1ccc2c(c1)C(=O)N(Cc1ccncc1)C2=O	none
Cc1ccccc1OC(=O)n1c(=S)oc2cc(Cl)ccc21	KCNQ1 pot 10
CCOc1ccc(CN(C)Cc2cc(=O)oc3cc(C)c(Cl)cc23)cc1	none
CCn1cc(SCC(=O)NC2CCCC2)c2ccccc21	Kir21 block -4.8
Cc1ccc(NC(=O)c2cccc3c2C(=O)N(C2CCCCC2)C3)c(C)c1	none
